This note sets out measurements from ChEMBL document CHEMBL4513216, “Probing the Open Global Health Chemical Diversity Library for Multistage-Active Starting Points for Next-Generation Antimalarials” (ACS Infect Dis, 2020).

The data set can be described thus: Toxicity liver stage against HepG2, at 10uM. Type of data set: cell-based. Also on record: test concentration 10 uM, cell line HepG2-A16-CD81EGFP. As to conditions: human, HepG2-A16-CD81EGFP cells; read-out: INHIBITION
The method in brief:
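Uninfected HepG2-A16-CD81EGFP cells, 3 × 10^3 per well, 1536-well, plated on prespotted compound at 10 μM final, parasite-free screening media added to match infected plates; puromycin 10 μM positive, DMSO 0.5% negative; run in parallel with 48 h PbLuc assay at 37 °C, 5% CO2; viability by CellTiter-Glo luminescence, normalized to controls.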
`O=c1[nH]ncn1-c1cccc(C(F)(F)F)c1`: the cytotoxicity at 10 µM was -2%.
As to `O=C(NCN1CCc2ccccc2C1)c1cnccn1`, the cytotoxicity at 10 µM came to 20.2%.
Turning to `COCC(=O)N1CCC2(CC1)CC(OC)c1ccc(F)cc12` (stereo not given), the cytotoxicity at 10 µM is -134%.
As to `CCNC(=O)N1CCC2(C1)c1ccccc1S(=O)(=O)N2CCC(C)C` (stereo not given), the cytotoxicity at 10 µM was -8.25%.
Turning to `COc1cc(CNc2ccc(Cl)cc2)ccc1OCC(=O)O`, the cytotoxicity at 10 µM worked out at 3.63%.
As for `O=C(Nc1ccc(F)cc1-c1nc(C2CC2)no1)N1CC[C@@H](O)C1`, the cytotoxicity at 10 µM was -1.54%.
With `CCn1nc2c(cc1=O)CN(Cc1nc(-c3ccoc3)no1)CC2`, the cytotoxicity at 10 µM was determined as 4.9%.
Take `Cc1cc(C(F)(F)F)c2c(=O)n(Cc3cc(C)on3)n(C)c2n1`: the cytotoxicity at 10 µM is 1.46%.
In the case of `CC(CC(=O)c1ccco1)NC(=O)c1ccccn1` (stereo not given), the cytotoxicity at 10 µM was -5.14%.
Take `COc1cc(/C=C/c2ncc(C(=O)O)s2)cc(OC)c1`: the cytotoxicity at 10 µM was -3.86%.
Consider `CCN1CCN(c2ccc(C(=O)NC(C)c3ccncc3)cc2)CC1` (stereo not given), for which the cytotoxicity at 10 µM is -16.6%.
The figure for `Cn1c(=O)oc2ccc(Nc3ncc(C#N)cc3Cl)cc21` is -1.21%; for `CC(C(=O)NCCc1cccs1)N1CCC(n2ccnc2)CC1` (stereo not given) it is -16%.
For `Cc1cc(C)n(CC2CCCCN2C(=O)c2sccc2C#N)n1` (stereo not given), the cytotoxicity at 10 µM is -0.497%.
As for `O=C(COCc1ccccc1Cl)Nc1ccnn1CC1CCOC1` (stereo not given), the cytotoxicity at 10 µM is -1.9%.
With `CC(Oc1ccccc1C#N)C(=O)NC1CC1` (stereo not given), the cytotoxicity at 10 µM is 6.21%.
Take `O=C(c1ccc[nH]1)N1CCCn2c(CN3CCCCC3)nnc2C1`: the cytotoxicity at 10 µM was -106%.
On to `Cc1cccc(N2CC3(COCCN(c4ccncn4)C3)OCC2=O)c1` (stereo not given), for which the cytotoxicity at 10 µM was -105%.
For the molecule `Cc1occc1C(=O)N1CCC2(CC1)NC(=O)CC2c1cnn(C)c1` (stereo not given), the cytotoxicity at 10 µM is -4.99%.
`Cc1ccccc1-n1cc(CN(C)C(=O)CC2C(=O)NCCN2C)cn1` (stereo not given): the cytotoxicity at 10 µM stood at 6.89%.
For `CCN(Cc1ccc(O)c(C(=O)O)c1)CC1CCCO1` (stereo not given), the cytotoxicity at 10 µM worked out at 3.9%.
The figure for `CC(C)c1nccn1CCCNC(=O)c1ccc(-c2cnn(C)c2)nc1` is -9.36%; for `CCc1cc(N(C)Cc2ccncn2)n2nc(C)c(C)c2n1` it is 4.34%; for `CC(C)N1CCC(c2nnc(CN3CCCC3)n2C2CC2)CC1` it is -4.57%.
Under `O=C(NCCc1ccc2c(c1)OCO2)C1CCCN(Cc2ccco2)C1` (stereo not given) stands 0.209%; under `Cc1nc(CN2CCC(c3nc4ccccc4n3C)CC2)co1`, 13.5%; under `CC(C)Oc1ccc2c(NC(=O)CN(C)C)nn(CC(F)(F)F)c2c1`, 1.6%.
With `Cc1nc2c(c(NCc3ccccc3)n1)CCN(C(=O)C1CCC1)CC2`, the cytotoxicity at 10 µM was 14.3%.
For the molecule `CCN1CCOCC12CCN(C(=O)c1ccsc1)CC2`, the cytotoxicity at 10 µM was -146%.
With `Cn1nnc2c1C(COCC1CC1)CN(Cc1ccoc1)C2` (stereo not given), the cytotoxicity at 10 µM was found to be 2.49%.
The figure for `Cc1ncsc1CN1C[C@@H]2COC[C@]2(C(=O)NCc2cccnc2)C1` is -106%.
On to `O=C(c1ccsc1)N1CCO[C@@H]2CN(Cc3nccs3)C[C@@H]2C1`, for which the cytotoxicity at 10 µM was -108%.
Under `COCCN1CCOCC12CCN(c1cnccn1)CC2` stands -102%.
As for `Cc1noc(C)c1CN1CCC2(CC1)C(c1ccccc1)CC(=O)N2C` (stereo not given), the cytotoxicity at 10 µM was -105%.
As for `c1ccc(CN2CCC3(CC2)CCN(c2ccccn2)C3)nc1`, the cytotoxicity at 10 µM is -128%.
The figure for `Cc1cccc(CN2CC[C@@H]3[C@@H]2CCN3C(=O)Cc2cccs2)n1` is -114%; for `O=C(Nc1cccnc1)[C@H]1C[C@H]2OCC[C@H]2N(CC2CC2)C1` it is 4.7%; for `COc1ccc2c(ccn2CCCN)c1` it is -3.91%.
For the molecule `O=c1c2c[nH]c(N3CCCC3)nc-2cn1C1CCS(=O)(=O)C1` (stereo not given), the cytotoxicity at 10 µM is 1.09%.
As for `CCC=C(C)C(=O)NCc1ccnc(OC)c1`, the cytotoxicity at 10 µM was -2.51%.
